KCNQ1 act = human KCNQ1 channel potentiation or activation; P51787; CHO-K1 KCNQ1, thallium flux FluxOR fluorescence; hits give high values; 310,000 tested, 0.35% active; B-score at 10 µM;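 active means fluorescence ratio B-score, a plate-corrected score, at least three library SD, with initial intensity B-score within 5 SD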
Target sequence (P51787 whole entry, looked up): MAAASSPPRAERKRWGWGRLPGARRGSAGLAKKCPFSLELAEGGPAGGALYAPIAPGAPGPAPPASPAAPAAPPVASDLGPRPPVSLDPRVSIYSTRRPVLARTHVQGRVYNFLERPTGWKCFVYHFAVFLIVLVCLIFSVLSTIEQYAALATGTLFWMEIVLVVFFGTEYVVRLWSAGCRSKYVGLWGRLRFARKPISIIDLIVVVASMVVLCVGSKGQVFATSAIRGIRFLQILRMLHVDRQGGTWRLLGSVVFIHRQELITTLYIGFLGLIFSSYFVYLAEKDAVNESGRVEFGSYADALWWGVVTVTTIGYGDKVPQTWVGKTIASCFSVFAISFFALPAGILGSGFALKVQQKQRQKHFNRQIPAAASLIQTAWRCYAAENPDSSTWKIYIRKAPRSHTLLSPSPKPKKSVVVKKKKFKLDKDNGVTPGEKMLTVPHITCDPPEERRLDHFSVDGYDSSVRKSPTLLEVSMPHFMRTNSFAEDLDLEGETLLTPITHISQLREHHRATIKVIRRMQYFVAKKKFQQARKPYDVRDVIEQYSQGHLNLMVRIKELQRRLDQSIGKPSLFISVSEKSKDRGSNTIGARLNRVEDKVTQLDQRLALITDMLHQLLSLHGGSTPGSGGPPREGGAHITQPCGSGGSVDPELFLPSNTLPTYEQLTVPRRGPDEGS
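System: Stable KCNQ1 CHO-K1 line | Incubation: 90 min dye loading and 20 min compound exposure, both at room temperature | Measure: Ratio B score | Medium: Assay buffer for compound exposure, DMSO matched across wells | Compound dosing: Single-concentration screen | Probe or stimulus: K+/Tl+ depolarizing stimulus | Measured by: Kinetic FluxOR fluorescence, 10 s baseline plus 110 s post-stimulus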
KCNK9 block = inhibitors of human KCNK9 two-pore domain potassium channel; Q9NPC2; HEK293 KCNK9, FluxOR thallium flux fluorescence; hits give low values; B-score at 10 µM; 310,000 tested, 1.2% active;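 active means ratio B-score over 3 SD below the library mean, with starting fluorescence within 5 SD of its mean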;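 further: negative B-score means less thallium flux so channel inhibition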
Kir21 block = blocks the mouse Kir2.1 inward-rectifier potassium channel. P35561. B-score at 10 µM. 310,000 tested, 0.85% active. HEK293-Kir2.1, FluxOR thallium flux fluorescence; hits give low values;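 active means fluorescence ratio B-score at or below minus 3 SD of library scores, with starting-brightness B-score within 2 SD, cut at about -4.2 in these data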;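 further: channel flux triggered by added potassium and thallium sulfate stimulus; B-score of peak minus minimum fluorescence over baseline after thallium stimulus; more negative B-score means stronger Kir2.1 block with less thallium influx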
hERG protect = compounds protecting human hERG from proarrhythmic drug block. Q12809. CHO-hERG, FluxOR thallium flux, dofetilide IC70 present. activation (rescue from dofetilide block), less the hit threshold, % at 10 µM. 310,000 tested, 0.51% active. AID 1511;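 active means activation above the mean of controls blocked by dofetilide plus 5 SD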;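 further: thallium influx through hERG after potassium depolarization seen as dye fluorescence rise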
KCNK3 inh = human KCNK3 channel inhibition, primary screen; O14649; B-score at 10 µM; 340,000 tested, 0.84% active; CHO-KCNK3 thallium flux, FluxOR fluorescence; hits give low values;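 active means B-score under library mean minus 4 SD, starting fluorescence ratio at most library mean plus 5 SD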;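 further: more negative B-score means stronger inhibition of thallium flux through KCNK3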
KCNQ1 block = blocks the human KCNQ1 potassium channel; P51787; CHO-K1 KCNQ1, FluxOR thallium flux fluorescence; hits give high values; B-score at 10 µM; 310,000 tested, 1.3% active;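 active means compounds whose thallium flux B-score, printed positive for inhibition, exceeds three library SD while starting fluorescence stays within three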;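 further: channel opened by potassium depolarization with thallium stimulus after 20 min compound exposure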
A number is an active result; - = inactive; . = no result given. Compounds with a hit are over-represented: about 3.7% of the library has one in this group of screens.

SMILES | KCNQ1 act | KCNK9 block | Kir21 block | hERG protect | KCNK3 inh | KCNQ1 block
Cc1cc(Cl)c2oc(C(=O)N3CCN(c4ccncc4)CC3)c(C)c2c1 | - | - | -5.1 | - | - | -
O=C(O)/C(=C\c1ccc(-c2ccccc2[N+](=O)[O-])o1)c1ccccc1 | - | - | - | - | - | -
COc1ccc(C(=O)NC(CCSC)C(=O)N2CCCCCC2)cc1 (configuration not stated) | - | - | - | - | - | -
Cc1ccc2c(CC(=O)OC(C)C(=O)Nc3ncc(Cl)cc3Cl)coc2c1 (configuration not stated) | - | - | -4.5 | - | - | -
CCOC(=O)C1=C(c2ccccc2)NC(=O)NC1c1ccc(O)c(Cl)c1 (configuration not stated) | - | - | -7.82 | 12.8 | - | -
Cn1c(SCC(=O)N2CCCC2)nnc1-c1cnccn1 | - | - | - | - | - | -
O=C(O)/C(=C\c1cccc(OCc2ccccc2)c1)c1ccc(F)cc1 | - | - | - | - | - | -
CCOC(=O)C1(C(=O)OCC)CCN(S(=O)(=O)c2ccccc2)CC1 | . | . | . | . | - | .
COc1ccc(S(=O)(=O)N2CCC(C(=O)NCCC(=O)Nc3cccc(Cl)c3)CC2)cc1 | - | - | - | - | - | -
O=C(C1COc2ccccc2O1)N1CCN(Cc2ccc3c(c2)OCO3)CC1 (configuration not stated) | - | - | - | - | - | -
CCCCCc1ccc(C(=O)CCCC)c(=S)[nH]1 | 17 | - | - | 35 | - | -
COC(=O)c1sccc1NC(=S)N1CCC(C)CC1 | - | - | - | - | - | -
CCOc1ccc(-n2ccnc2SCC(=O)N2CCCc3ccccc32)cc1 | - | - | -6.74 | - | - | -
O=C(NCC(c1ccc(F)cc1)N1CCOCC1)c1ccc(Br)o1 (configuration not stated) | - | - | - | - | - | -
COc1ccc2[nH]c3c(c2c1)CCN1C(=O)C(CC(=O)NCCCn2ccnc2)C[C@H](C(=O)N2CCOCC2)[C@@]31C (some centres not stated) | . | . | . | . | - | .
CC(=O)c1c(N2CCCC2)[nH]c(-c2ccccc2)nc1=S | 9 | - | - | 7.3 | - | -
CN1CCN(c2ccc(NC(=O)c3ccc(Cl)cc3)cn2)CC1 | - | - | - | 7.8 | - | -
O=C(Nc1ccccc1Sc1ccccc1)C1CCCO1 (configuration not stated) | - | - | -4.8 | - | - | -
COC(=O)CC1C(=O)NCCN1C(=O)c1ccc([N+](=O)[O-])cc1 (configuration not stated) | - | - | - | - | - | -
O=C(N/N=C/c1cccnc1)C(O)c1ccccc1 (configuration not stated) | - | - | - | - | - | -
[O-][n+]1c2c(c3c4non(O)c4ccc31)CCCC2 | - | - | - | - | - | 6
O=c1cc2c(nn1Cc1c(Cl)cccc1Cl)-c1ccccc1CC2 | 9 | - | - | - | - | -
COc1ccc(-c2nnc(-c3ccccc3O)o2)cc1 | - | - | - | 5.1 | - | -
Cc1ccc(C)c(NC(=S)N/N=C2\CCc3ccccc32)c1 | - | - | - | - | - | -
Cc1ccc(S(=O)(=O)Nc2ccccc2C(O)c2ccccc2)cc1 (configuration not stated) | - | - | -5.01 | - | - | -
SMILES | KCNQ1 act | KCNK9 block | Kir21 block | hERG protect | KCNK3 inh | KCNQ1 block
CC(C)[C@H](NC(=O)[C@@H]1Cc2c([nH]c3ccccc23)C2c3ccccc3C(=O)N21)C(=O)NCC1CCCO1 (some centres not stated) | - | - | - | - | - | -
NNC(=O)Cn1c(-c2nonc2N)nc2ccccc21 | - | - | - | - | - | -
CCOCC(O)CNc1ccccc1 (configuration not stated) | - | - | - | 5.4 | - | -
O=C(NC(Cc1c[nH]c2ccccc12)C(=O)N/N=C/c1cccc2ccccc12)c1cccs1 (configuration not stated) | - | - | - | - | - | 6
Cc1cc(O)c(C(C)C)cc1NC(=O)c1ccc(Cl)cc1 | - | - | - | - | - | -
Cc1nc(SCC(=O)NCC2CCCO2)c2c3c(sc2n1)CCCC3 (configuration not stated) | 13 | - | - | 15 | - | -
